Legend:
Human betaherpesvirus 5 [1] = assay: Antiviral activity against human cytomegalovirus (HCMV) in plaque reduction assay; assay type: functional, organism-based
In short: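 HCMV Towne strain (plaque-purified P0) on HFF monolayers; inoculum ~100 PFU in 0.2 mL; compounds dissolved in overlay medium; plaques counted after staining; IC50 from linear regression of percent inhibition vs log concentration; averages of duplicate or triplicate experiments.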

HFF = assay: Cytotoxicity produced in human foreskin fibroblasts (HFF) cells was estimated by visual scoring of cells unaffected by virus infection in the plaque-reduction assay.; assay type: ADME, cell-based
In short: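 Uninfected HFF cells in the HCMV plaque-reduction plates, examined at 30-fold magnification; drug-induced cytopathology scored 0–4 on the day of staining for plaque counting.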

KB [2] = assay: Inhibitory activity against growth of human epidermoid oral carcinoma KB cell line; assay type: functional, cell-based
In short: (§1)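 KB cells grown in MEM with Hank's salts plus 10% calf serum; logarithmically growing cells, staining-based growth read-out, quadruplicate assays; IC50 from linear regression of percent inhibition vs log drug concentration.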

Human alphaherpesvirus 1 = assay: Antiviral activity against herpes simplex virus type 1 (HSV-1) was performed by HSV-1 ELISA assays.; assay type: functional, organism-based
In short: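 HSV-1 strain KOS (used in most experiments); ELISA read-out, quadruplicate wells; IC50 from linear regression of percent inhibition against log drug concentration.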

Human betaherpesvirus 5 [3] = assay: Antiviral activity against human cytomegalo virus (HCMV) in yield reduction assay; assay type: functional
Human betaherpesvirus 5 [4] = assay: Antiviral activity against human cytomegalovirus (HCMV) in yield reduction assay; assay type: functional
KB [5] = assay: Inhibitory activity against growth of KB cell.; assay type: functional, cell-based; conditions: Homo sapiens; in short: as §1

`OC[C@H]1O[C@@H](n2c(=S)[nH]c3ccc(Cl)cc32)[C@H](O)[C@@H]1O` was tested, and the IC50 (Human betaherpesvirus 5 [1]) was over 100 µM, the IC50 (HFF) was over 100 µM and the IC50 (KB [2]) was over 100 µM. The IC50 (Human alphaherpesvirus 1) was over 100 µM.

In the case of `O=[N+]([O-])c1ccc2[nH]c(Cl)nc2c1`, the IC50 (Human betaherpesvirus 5 [1]) is reported as 6 µM, the IC50 (HFF) is reported as 20 µM and the IC50 (Human alphaherpesvirus 1) is reported as 21 µM.

`OC[C@H]1O[C@@H](n2c(Cl)nc3cc(Cl)c(Cl)cc32)[C@H](O)[C@@H]1O` showed an IC50 (Human betaherpesvirus 5 [1]) of 2.8 µM and an IC90 (Human betaherpesvirus 5 [3]) of 1.3 µM.

Work on `Nc1ccc2nc(Cl)n(C3O[C@H](CO)[C@@H](O)[C@H]3O)c2c1` (stereo partly specified) yielded an IC50 (Human betaherpesvirus 5 [1]) of over 100 µM, an IC50 (HFF) of over 300 µM and an IC50 (Human alphaherpesvirus 1) of over 100 µM.

Compound `CSc1nc2ccc(Cl)cc2n1C1O[C@H](CO)[C@@H](O)[C@H]1O` (stereo partly specified) has an IC50 (Human betaherpesvirus 5 [1]) of over 100 µM, an IC50 (HFF) of over 100 µM and an IC50 (Human alphaherpesvirus 1) of under 100 µM.

Work on `OC[C@H]1OC(n2c(Cl)nc3ccc(Cl)cc32)[C@H](O)[C@@H]1O` (stereo partly specified) yielded an IC90 (Human betaherpesvirus 5 [4]) of 52 µM, an IC50 (Human betaherpesvirus 5 [1]) of 58 µM and an IC50 (HFF) of over 100 µM. It also gave an IC50 (Human alphaherpesvirus 1) of over 100 µM.

Compound `OC[C@H]1OC(n2c(Cl)nc3cc(Cl)ccc32)[C@H](O)[C@@H]1O` (stereo partly specified) has an IC90 (Human betaherpesvirus 5 [4]) of 100 µM, an IC50 (Human betaherpesvirus 5 [1]) of 150 µM and an IC50 (HFF) of over 100 µM. For the same compound, the IC50 (Human alphaherpesvirus 1) was over 100 µM.

`Nc1ccc2c(c1)nc(Cl)n2C1O[C@H](CO)[C@@H](O)[C@H]1O` (stereo partly specified) was tested, and the IC50 (Human betaherpesvirus 5 [1]) was over 300 µM and the IC50 (HFF) was over 300 µM.

`OC[C@H]1OC(n2c(SCc3ccccc3)nc3ccc(Cl)cc32)[C@H](O)[C@@H]1O` (stereo partly specified) was tested, and the IC50 (Human betaherpesvirus 5 [1]) was over 100 µM, the IC50 (HFF) was over 100 µM and the IC50 (Human alphaherpesvirus 1) was over 100 µM.

`COc1nc2ccc(Cl)cc2n1C1O[C@H](CO)[C@@H](O)[C@H]1O` (stereo partly specified) gave an IC50 (Human betaherpesvirus 5 [1]) of over 100 µM, an IC50 (HFF) of over 100 µM and an IC50 (KB [2]) of over 100 µM. For the same compound, the IC50 (Human alphaherpesvirus 1) was over 100 µM.

`OC[C@H]1O[C@@H](n2cnc3cc(Cl)c(Cl)cc32)[C@H](O)[C@@H]1O` [DICHLORORIBOBENZIMIDAZOLE] showed an IC90 (Human betaherpesvirus 5 [4]) of 19 µM.

`Nc1nc2c(ncn2COC(CO)CO)c(=O)[nH]1` [GANCICLOVIR] showed an IC50 (HFF) of over 100 µM, an IC90 (Human betaherpesvirus 5 [3]) of 1.6 µM and an IC50 (KB [5]) of over 100 µM.

Reference: ChEMBL document CHEMBL1129079, “Synthesis and antiviral evaluation of certain disubstituted benzimidazole ribonucleosides” (J Med Chem, 1996)
